How the values were obtained:
[1] = biological target: Neuronal acetylcholine receptor; alpha4/beta2 (Rattus norvegicus, UniProt P09483+P12390); assay: Displacement of [3H]epibatidine from rat alpha4beta2 nAChR expressed in […] cells after 3 hrs; assay type: cell-based
[2] = species on record: Rattus norvegicus; assay: Selectivity ratio of Ki for rat alpha3beta4 nAChR to Ki for alpha7 nAChR in rat brain membranes; assay type: cell membranes
[3] = species on record: Rattus norvegicus; assay: Selectivity ratio of Ki for rat alpha3beta4 nAChR to Ki for rat alpha4beta2 nAChR
Method in brief: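 KXα3β4R2 or KXα4β2R2 cells grown in DMEM with 10% FBS and 0.4 mg/mL geneticin at 37°C under 7.5% CO2. Cells were scraped, homogenised in Tris buffer and spun at 20,000 x g to give membranes. […] Ki was obtained from IC50 by Cheng-Prusoff.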

[4] = biological target: T1, Neuronal acetylcholine receptor; alpha3/beta4 (Rattus norvegicus, UniProt P04757+P12392); assay: Partial agonist activity at rat alpha3beta4 nAChR expressed in […] cells assessed as increase of calcium influx by FLIPR assay; assay type: functional, cell-based
Method in brief: (§1)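 For functional assays, KXα3β4R2 cells (DMEM, 10% FBS, geneticin, 37°C, 7.5% CO2) were seeded into collagen-coated 96-well plates at about 50,000 cells/well. They grew to a confluent monolayer in 24 to 30 h before testing.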

[5] = biological target: Neuronal acetylcholine receptor; alpha3/beta4 (Rattus norvegicus) (UniProt P04757+P12392); assay: Partial agonist activity at rat alpha3beta4 nAChR expressed in […] cells assessed as increase of calcium influx by FLIPR assay relative to control; assay type: functional, cell-based; method in brief: as §1
[6] = biological target: T1, Neuronal acetylcholine receptor; alpha3/beta4; assay: Displacement of [3H]epibatidine from rat alpha3beta4 nAChR expressed in […] cells after 3 hrs; assay type: cell-based

T1 sequence (P04757 whole entry): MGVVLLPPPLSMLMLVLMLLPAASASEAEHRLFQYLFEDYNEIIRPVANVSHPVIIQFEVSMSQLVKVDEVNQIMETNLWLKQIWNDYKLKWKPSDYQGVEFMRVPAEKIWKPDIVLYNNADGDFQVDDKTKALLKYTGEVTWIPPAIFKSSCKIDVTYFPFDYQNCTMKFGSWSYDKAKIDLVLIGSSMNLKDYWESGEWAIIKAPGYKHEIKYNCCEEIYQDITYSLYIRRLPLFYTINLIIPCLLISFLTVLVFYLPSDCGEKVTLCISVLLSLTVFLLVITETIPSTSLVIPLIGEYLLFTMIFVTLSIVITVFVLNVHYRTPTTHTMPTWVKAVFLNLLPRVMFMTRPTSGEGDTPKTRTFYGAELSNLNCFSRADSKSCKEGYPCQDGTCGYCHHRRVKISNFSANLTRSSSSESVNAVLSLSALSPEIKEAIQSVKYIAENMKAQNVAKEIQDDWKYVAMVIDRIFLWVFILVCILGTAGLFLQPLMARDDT
T1 sequence (P12392 whole entry): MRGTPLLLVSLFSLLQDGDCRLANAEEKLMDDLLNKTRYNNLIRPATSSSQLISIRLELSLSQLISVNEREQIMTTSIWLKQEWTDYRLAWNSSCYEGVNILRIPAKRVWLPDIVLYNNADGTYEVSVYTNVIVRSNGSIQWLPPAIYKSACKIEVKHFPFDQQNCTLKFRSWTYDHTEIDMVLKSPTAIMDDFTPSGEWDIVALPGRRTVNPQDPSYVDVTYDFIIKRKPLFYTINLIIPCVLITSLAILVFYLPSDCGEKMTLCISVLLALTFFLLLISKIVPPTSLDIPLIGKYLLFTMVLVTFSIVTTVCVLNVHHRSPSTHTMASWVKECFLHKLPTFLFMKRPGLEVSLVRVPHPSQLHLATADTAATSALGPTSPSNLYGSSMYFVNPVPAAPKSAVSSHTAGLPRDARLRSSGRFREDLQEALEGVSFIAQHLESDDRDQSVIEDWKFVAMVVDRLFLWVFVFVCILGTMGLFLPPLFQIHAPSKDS
Neuronal acetylcholine receptor; alpha4/beta2, sequence (P09483 whole entry): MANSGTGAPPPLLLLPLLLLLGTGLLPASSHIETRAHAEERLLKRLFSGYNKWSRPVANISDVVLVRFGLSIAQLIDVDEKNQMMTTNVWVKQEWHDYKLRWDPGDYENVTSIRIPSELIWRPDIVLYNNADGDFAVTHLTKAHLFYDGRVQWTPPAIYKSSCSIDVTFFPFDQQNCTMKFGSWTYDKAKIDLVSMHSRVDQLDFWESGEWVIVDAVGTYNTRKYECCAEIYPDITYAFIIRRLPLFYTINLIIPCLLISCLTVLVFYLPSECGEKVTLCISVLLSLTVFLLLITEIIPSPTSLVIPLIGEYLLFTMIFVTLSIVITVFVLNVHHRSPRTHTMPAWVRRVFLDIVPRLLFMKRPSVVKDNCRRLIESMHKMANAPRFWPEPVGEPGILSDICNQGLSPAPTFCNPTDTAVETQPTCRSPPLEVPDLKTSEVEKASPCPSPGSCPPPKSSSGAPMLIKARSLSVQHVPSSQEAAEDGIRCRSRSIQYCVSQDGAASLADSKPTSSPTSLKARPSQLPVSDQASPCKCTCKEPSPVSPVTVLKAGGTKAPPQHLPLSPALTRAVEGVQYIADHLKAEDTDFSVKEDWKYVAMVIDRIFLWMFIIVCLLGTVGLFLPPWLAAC
Neuronal acetylcholine receptor; alpha4/beta2, sequence (P12390 whole entry): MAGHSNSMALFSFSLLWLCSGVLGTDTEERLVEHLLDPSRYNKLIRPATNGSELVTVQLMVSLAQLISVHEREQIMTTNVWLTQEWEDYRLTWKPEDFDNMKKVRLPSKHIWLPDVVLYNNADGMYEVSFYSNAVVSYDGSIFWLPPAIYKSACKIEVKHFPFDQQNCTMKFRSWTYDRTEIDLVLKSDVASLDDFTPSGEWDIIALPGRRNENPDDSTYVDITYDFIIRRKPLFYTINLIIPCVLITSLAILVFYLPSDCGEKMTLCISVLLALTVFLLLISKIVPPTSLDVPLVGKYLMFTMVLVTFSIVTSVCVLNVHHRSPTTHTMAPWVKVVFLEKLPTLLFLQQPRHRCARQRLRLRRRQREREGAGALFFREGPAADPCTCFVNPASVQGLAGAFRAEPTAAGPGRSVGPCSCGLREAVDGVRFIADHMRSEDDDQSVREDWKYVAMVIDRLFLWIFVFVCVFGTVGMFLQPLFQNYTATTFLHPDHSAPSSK

O=C1Cc2ccccc2N1C1CC2CCCC(C1)N2 (stereo not given)
Ki [1]: > 100 µM

C1=C(c2cccnc2)CC2CCC1CN2Cc1ccccc1 (stereo not given)
Ratio Ki [2]: 200 | Ratio Ki [3]: 100 | EC50 [4]: 2 µM | Emax [5]: 72%

CN1C2CCCC1CC(N1C(=O)Cc3ccccc31)C2 (stereo not given)
Ki [1]: > 100 µM

CN1C2CCC1CC(N1C(=O)Cc3ccccc31)C2 (stereo not given)
Ki [1]: > 100 µM

O=C1Cc2ccccc2N1C1CC2CC(C1)N(Cc1ccccc1)C2 (stereo not given)
Ki [6]: 1.84 µM | Ki [1]: > 10 µM

CN1CC2CC1CC(N1C(=O)Cc3ccccc31)C2 (stereo not given)
Ki [6]: > 10 µM | Ki [1]: > 10 µM

CC(c1ccc(C2CCCCC2)cc1)N1CCC(N2C(=O)Cc3ccccc32)CC1 (stereo not given)
Ki [6]: > 10 µM | Ki [1]: > 10 µM

CN1C2C=C(c3cccnc3)CC1CCC2 (stereo not given)
EC50 [4]: 4.8 µM | Emax [5]: 44% | Ki [1]: 0.0104 µM

CC1CN(Cc2ccccc2)CCC1N1C(=O)Cc2ccccc21 (stereo not given)
Ki [6]: > 10 µM | Ki [1]: > 10 µM

CCC(C)(C)C1CCC(N2CCC(C3C(=O)Nc4ccccc43)CC2)CC1 (stereo not given)
Ki [6]: > 10 µM | Ki [1]: > 10 µM

Source: ChEMBL document CHEMBL1275396 (J Med Chem, 2010)
